In ChEMBL document CHEMBL2375304, “Synthesis and anticancer activity of novel 2-pyridyl hexahyrocyclooctathieno[2,3-d]pyrimidine derivatives” (2013):

Columns and labels:
Assay type in all cases: functional
[1] = test system: M14; experiment: Growth inhibition of human M14 cells at 10^-5 M after 48 hrs by Sulforhodamine B assay relative to control; conditions: M14, 48 h, read-out: GI
How it was run: (§1)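 Single-dose screen at 10⁻⁵ M. Cells are preincubated 24 h at 37 °C in 5% CO2, then exposed to the compound, diluted from a DMSO stock into medium with gentamicin, for 48 h. Adherent cells are fixed with cold TCA (final 10%) and suspension cells with TCA (final 16%). Cells are stained with 0.4% SRB in 1% acetic acid and bound dye is read at 515 nm. Percent growth inhibition is taken against control wells and time-zero plates.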

[2] = test system: LOX IMVI; experiment: Growth inhibition of human LOXIMVI cells at 10^-5 M after 48 hrs by Sulforhodamine B assay relative to control; conditions: read-out: GI; how it was run: as §1
[3] = test system: HCT-116; experiment: Growth inhibition of human HCT116 cells at 10^-5 M after 48 hrs by Sulforhodamine B assay relative to control; conditions: HCT-116, 48 h, read-out: GI; how it was run: as §1
[4] = test system: HOP-62; experiment: Growth inhibition of human HOP62 cells at 10^-5 M after 48 hrs by Sulforhodamine B assay relative to control; conditions: HOP-62, 48 h, read-out: GI; how it was run: as §1
[5] = test system: A549; experiment: Growth inhibition of human A549/ATCC cells at 10^-5 M after 48 hrs by Sulforhodamine B assay relative to control; conditions: A549, 48 h, read-out: GI; how it was run: as §1
[6] = test system: K562; experiment: Growth inhibition of human K562 cells at 10^-5 M after 48 hrs by Sulforhodamine B assay relative to control; conditions: K562, 48 h, read-out: GI; how it was run: as §1
[7] = test system: MDA-MB-468; experiment: Growth inhibition of human MDA-MB-468 cells at 10^-5 M after 48 hrs by Sulforhodamine B assay relative to control; conditions: MDA-MB-468, 48 h, read-out: GI
How it was run: (§2)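 Single-dose primary screen at 10⁻⁵ M across 49 lines. Cells were plated 24 h beforehand, with a TCA-fixed time-zero plate, then exposed 48 h at 37 °C, 5% CO2. Cells were fixed with cold TCA, stained with SRB and read at 515 nm. Percent growth was calculated against time-zero and untreated-control absorbances.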

[8] = test system: BT-549; experiment: Growth inhibition of human BT549 cells at 10^-5 M after 48 hrs by Sulforhodamine B assay relative to control; conditions: BT-549, 48 h, read-out: GI; how it was run: as §1
[9] = test system: Hs-578T; experiment: Growth inhibition of human Hs578T cells at 10^-5 M after 48 hrs by Sulforhodamine B assay relative to control; conditions: read-out: GI; how it was run: as §1
[10] = test system: MCF7; experiment: Growth inhibition of human MCF7 cells at 10^-5 M after 48 hrs by Sulforhodamine B assay relative to control; conditions: MCF7, 48 h, read-out: GI; how it was run: as §1
[11] = test system: DU-145; experiment: Growth inhibition of human DU145 cells at 10^-5 M after 48 hrs by Sulforhodamine B assay relative to control; conditions: DU-145, 48 h, read-out: GI; how it was run: as §1
[12] = test system: PC-3; experiment: Growth inhibition of human PC3 cells at 10^-5 M after 48 hrs by Sulforhodamine B assay relative to control; conditions: PC-3, 48 h, read-out: GI; how it was run: as §2
[13] = test system: UO-31; experiment: Growth inhibition of human UO31 cells at 10^-5 M after 48 hrs by Sulforhodamine B assay relative to control; conditions: UO-31, 48 h, read-out: GI
How it was run: (§3)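 Single-dose stage: compound tested at 10⁻⁵ M in the 49-cell-line panel. Cells grew 24 h at 37 °C, 5% CO₂ before drug addition. Drug stock was in DMSO at 400-fold, diluted in medium with gentamicin. After 48 h exposure, adherent cells were fixed with cold TCA (10% final) and stained with 0.4% SRB in 1% acetic acid. Dye was solubilized in 10 mM Tris, read at 515 nm. Growth percentage was taken relative to untreated control and time-zero plates.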

[14] = test system: CAKI-1; experiment: Growth inhibition of human CAKI-1 cells at 10^-5 M after 48 hrs by Sulforhodamine B assay relative to control; conditions: CAKI-1, 48 h, read-out: GI; how it was run: as §1
[15] = test system: SK-OV-3; experiment: Growth inhibition of human SKOV3 cells at 10^-5 M after 48 hrs by Sulforhodamine B assay relative to control; conditions: SK-OV-3, 48 h, read-out: GI; how it was run: as §2
[16] = test system: OVCAR-4; experiment: Growth inhibition of human OVCAR4 cells at 10^-5 M after 48 hrs by Sulforhodamine B assay relative to control; conditions: OVCAR-4, 48 h, read-out: GI; how it was run: as §2
[17] = test system: IGROV-1; experiment: Growth inhibition of human IGROV1 cells at 10^-5 M after 48 hrs by Sulforhodamine B assay relative to control; conditions: IGROV-1, 48 h, read-out: GI; how it was run: as §1
[18] = test system: UACC-62; experiment: Growth inhibition of human UACC62 cells at 10^-5 M after 48 hrs by Sulforhodamine B assay relative to control; conditions: UACC-62, 48 h, read-out: GI; how it was run: as §3
[19] = test system: SK-MEL-28; experiment: Growth inhibition of human SK-MEL-28 cells at 10^-5 M after 48 hrs by Sulforhodamine B assay relative to control; conditions: SK-MEL-28, 48 h, read-out: GI; how it was run: as §2

Clc1nc(-c2ccccn2)nc2sc3c(c12)CCCCCC3
inhibition of growth at 10 µM [1]: 13.2% | inhibition of growth at 10 µM [2]: 32.2% | inhibition of growth at 10 µM [3]: 15.5% | inhibition of growth at 10 µM [4]: 13.4% | inhibition of growth at 10 µM [5]: 0.18% | inhibition of growth at 10 µM [6]: 20.2% | inhibition of growth at 10 µM [7]: 184% | inhibition of growth at 10 µM [8]: 14.9% | inhibition of growth at 10 µM [9]: 8.7% | inhibition of growth at 10 µM [10]: 46% | inhibition of growth at 10 µM [11]: 77.5% | inhibition of growth at 10 µM [12]: 7.81% | inhibition of growth at 10 µM [13]: 83.6% | inhibition of growth at 10 µM [14]: 165% | inhibition of growth at 10 µM [15]: -5.16% | inhibition of growth at 10 µM [16]: 14.3% | inhibition of growth at 10 µM [17]: 10.2% | inhibition of growth at 10 µM [18]: 4.04% | inhibition of growth at 10 µM [19]: 10.7%

c1ccc(N2CCN(c3nc(-c4ccccn4)nc4sc5c(c34)CCCCCC5)CC2)cc1
inhibition of growth at 10 µM [1]: 27.1% | inhibition of growth at 10 µM [2]: 42.2% | inhibition of growth at 10 µM [3]: 80.5% | inhibition of growth at 10 µM [4]: 36.2% | inhibition of growth at 10 µM [5]: 68.2% | inhibition of growth at 10 µM [6]: 79.2% | inhibition of growth at 10 µM [7]: 30.1% | inhibition of growth at 10 µM [8]: 2.77% | inhibition of growth at 10 µM [9]: 6.17% | inhibition of growth at 10 µM [10]: 89.2% | inhibition of growth at 10 µM [11]: 21.1% | inhibition of growth at 10 µM [12]: 54% | inhibition of growth at 10 µM [13]: 55.8% | inhibition of growth at 10 µM [14]: 45.9% | inhibition of growth at 10 µM [15]: 12.6% | inhibition of growth at 10 µM [16]: 44% | inhibition of growth at 10 µM [17]: 62.9% | inhibition of growth at 10 µM [18]: 41.2% | inhibition of growth at 10 µM [19]: 7.85%

c1cc(-c2nc(N3CCOCC3)c3c4c(sc3n2)CCCCCC4)ccn1
inhibition of growth at 10 µM [1]: -15.4% | inhibition of growth at 10 µM [2]: 11.6% | inhibition of growth at 10 µM [3]: 23.2% | inhibition of growth at 10 µM [4]: 1.14% | inhibition of growth at 10 µM [5]: 24.9% | inhibition of growth at 10 µM [6]: 29.3% | inhibition of growth at 10 µM [7]: 11.8% | inhibition of growth at 10 µM [8]: -20.4% | inhibition of growth at 10 µM [9]: -13.3% | inhibition of growth at 10 µM [10]: 28.5% | inhibition of growth at 10 µM [11]: 1.4% | inhibition of growth at 10 µM [12]: 35.4% | inhibition of growth at 10 µM [13]: 38.7% | inhibition of growth at 10 µM [14]: 15.8% | inhibition of growth at 10 µM [15]: 0.61% | inhibition of growth at 10 µM [16]: 22.7% | inhibition of growth at 10 µM [17]: 1.53% | inhibition of growth at 10 µM [18]: 15.5% | inhibition of growth at 10 µM [19]: -7.03%

CN1CCN(c2nc(-c3ccccn3)nc3sc4c(c23)CCCCCC4)CC1
inhibition of growth at 10 µM [1]: 6.12% | inhibition of growth at 10 µM [2]: 4.93% | inhibition of growth at 10 µM [3]: 14.1% | inhibition of growth at 10 µM [4]: -3.13% | inhibition of growth at 10 µM [5]: 22.6% | inhibition of growth at 10 µM [6]: 20% | inhibition of growth at 10 µM [7]: 5.4% | inhibition of growth at 10 µM [8]: 10.3% | inhibition of growth at 10 µM [9]: 6.23% | inhibition of growth at 10 µM [10]: 50.4% | inhibition of growth at 10 µM [11]: -11.6% | inhibition of growth at 10 µM [12]: 15.3% | inhibition of growth at 10 µM [13]: 32.8% | inhibition of growth at 10 µM [14]: 20% | inhibition of growth at 10 µM [15]: -3.22% | inhibition of growth at 10 µM [16]: 16% | inhibition of growth at 10 µM [17]: 6.64% | inhibition of growth at 10 µM [18]: 9.41% | inhibition of growth at 10 µM [19]: -5.08%

COc1ccc(N2CCN(c3nc(-c4ccncc4)nc4sc5c(c34)CCCCCC5)CC2)cc1
inhibition of growth at 10 µM [1]: -0.58% | inhibition of growth at 10 µM [2]: 8.33% | inhibition of growth at 10 µM [3]: 23.3% | inhibition of growth at 10 µM [4]: 0.29% | inhibition of growth at 10 µM [6]: 23.2% | inhibition of growth at 10 µM [7]: 0.83% | inhibition of growth at 10 µM [8]: -17.1% | inhibition of growth at 10 µM [9]: -5.59% | inhibition of growth at 10 µM [10]: 18.1% | inhibition of growth at 10 µM [11]: 2.73% | inhibition of growth at 10 µM [12]: 44.5% | inhibition of growth at 10 µM [13]: 11.1% | inhibition of growth at 10 µM [14]: 28.8% | inhibition of growth at 10 µM [15]: 0.84% | inhibition of growth at 10 µM [16]: 11.1% | inhibition of growth at 10 µM [17]: 3.43% | inhibition of growth at 10 µM [18]: 36.9% | inhibition of growth at 10 µM [19]: -5.27%
